Data taken from paper PMC3783659 (Bioorganic & medicinal chemistry letters, 2013).

Target: KIX-KID interaction (Homo sapiens, UniProt P16220+Q92793)
Experiment: KIX-KID split renilla luciferase
Type: biochemical
Outline: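 RLuc split into N-terminal (RLucN) and C-terminal (RLucC) halves. RLucC-KIX and KID-RLucN fusions combined with a range of test compound concentrations (top 50 or 100 μM) at 4 °C. Residual RLuc luminescence read after 20 h. Stocks in DMSO, or DMF for one unstable compound. IC50 in μM from at least two independent experiments, each in duplicate.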

Chain of KIX-KID interaction (Q92793 587-666 limits assumed): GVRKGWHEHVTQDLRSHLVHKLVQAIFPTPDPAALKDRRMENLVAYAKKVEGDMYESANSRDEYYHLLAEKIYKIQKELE
Chain of KIX-KID interaction (P16220 87-146 limits assumed): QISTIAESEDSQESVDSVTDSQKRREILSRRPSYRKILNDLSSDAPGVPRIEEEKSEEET

KIX-KID inhibition (IC50) (split RLuc assay, 4 °C, 20 h incubation, mean ± SD)	Structure (SMILES)	Inhibition of KIX-KID interaction in initial screen (NCI diversity set screen at 10 μM)
inactive	O=[N+]([O-])c1cc(NCc2cccc3nonc23)ccc1Cl [9a]	–
–	O=[N+]([O-])c1ccc(Sc2cccc[n+]2[O-])c2nonc12 [compound 1, 2-[(7-nitrobenzo[c][1,2,5]oxadiazol-4-yl)thio]pyridine 1-oxide]	consistently shown to efficaciously inhibit KIX-KID interaction
